Reference: ChEMBL document CHEMBL1128264, “Second-generation leukotriene B4 receptor antagonists related to SC-41930: heterocyclic replacement of the methyl ketone pharmacophore” (J Med Chem, 1995)
One block for each compound: values may come before it.

What was measured:
[1] = target: T1, Leukotriene B4 receptor 1 (Homo sapiens, UniProt Q15722); assay: Binding affinity for Leukotriene B4 (LTB4) receptor
Procedure, shortened: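 Human blood neutrophils (dextran sedimentation, Ficoll-paque, hypotonic lysis without BSA), 4 × 10⁶ cells with 0.6 nM [³H]LTB₄ ± test compound in 1 mL HBSS, 0 °C for 45 min; 30 μM NDGA present in some assays. Glass-fibre filtration with ice-cold HBSS washes.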

[2] = target: Leukotriene B4 receptor (Homo sapiens, UniProt Q9NPC1+Q15722); assay: Inhibition of Leukotriene B4 (LTB4) induced chemotaxis.; assay type: functional
[3] = species: Homo sapiens; assay: Potency against LTB4 binding to its receptor on eosinophils.; assay type: functional, organism-based
[4] = tested on: HL-60; assay: Inhibitory activity against PGE-2 production in HL60s.; assay type: functional, cell-based; conditions: Homo sapiens
[5] = tested on: Cavia porcellus; assay: In vivo activity for topical application using LTB4-induced […] intradermal chemotaxis assay.; assay type: functional
[6] = species: Homo sapiens; assay: Inhibitory activity against HETE-induced chemotaxis; assay type: functional, organism-based
[7] = species: Homo sapiens; assay: Tested for the ability to inhibit Leukotriene B4 (LTB4) induced degranulation.; assay type: functional, organism-based
Procedure, shortened: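 Human neutrophils (3 × 10⁶ in 1 mL HBSS) pretreated with 5 μg cytochalasin B for 5 min at 37 °C, then with test compound for 7 min, then stimulated with 5 × 10⁻⁸ M LTB₄ for 2 min. MPO in pellet and supernatant read spectrophotometrically (o-dianisidine/peroxide). Release is expressed as percent of total MPO after subtracting basal.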

[8] = tested on: Mus musculus; assay: In vivo murine (intracolonic) SCOA-induced colitis activity of the compound.; assay type: functional
Procedure, shortened: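 Mouse colitis induced under light anesthesia by a single intrarectal enema of 3% acetic acid. Test compound given intrarectally 1 h before and 1 h after instillation. Colonic MPO assessed at 24 h. ED50 is in mg/kg.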

[9] = species: Homo sapiens; assay: Tested for the ability to inhibit Leukotriene B4 (LTB4) induced chemotaxis. (Test compound added to upper and lower wells.); assay type: functional, organism-based
Procedure, shortened: (§1)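 Test compound is placed in both upper and lower wells. After 90 min at 37 °C, migrated cells in the lower well are Coulter-counted. Inhibition is computed after subtracting the HBSS random-migration mean.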

[10] = tested on: Canis lupus familiaris; assay: In vivo activity for intravenous administration using LTB4-induced canine intradermal chemotaxis assay.
[11] = species: Homo sapiens; assay: Potency against LTB4-induced eosinophil chemotaxis.; assay type: functional, organism-based
[12] = species: Homo sapiens; assay: Inhibitory activity against LTB4 production in PMNs.; assay type: functional, organism-based
[13] = tested on: Cavia porcellus; assay: In vivo […] (oral) SCOA-induced colitis activity of the compound.; assay type: functional
Procedure, shortened: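 Guinea pig colitis induced under light anesthesia by a single intrarectal enema of 4% acetic acid. Oral dosing 30 min before induction. Colonic MPO activity measured after 24 h. ED50 is in mg/kg.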

[14] = tested on: Canis lupus familiaris; assay: In vivo activity for oral administration using LTB4-induced canine intradermal chemotaxis assay.
[15] = tested on: Mus musculus; assay: In vivo murine epidermal inflammation for topical application.; assay type: functional
Procedure, shortened: (§2)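 PMA (25 μg) in acetone applied to the dorsal surface of one mouse ear, with vehicle on the other ear. Test compound applied topically with the PMA in acetone. At 18 h, ears were removed and weighed. Edema is weight gain versus the contralateral ear, and MPO was also assayed. ED50 is in mg.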

[16] = tested on: HL-60; assay: Inhibitory activity against LTB4 production in HL60s.; assay type: functional, cell-based; conditions: Homo sapiens
[17] = target: T1, Leukotriene B4 receptor 1; assay: Binding affinity towards Leukotriene B4 (LTB4) Receptor. Experiment conducted in the absence of NDGA.
Procedure, shortened: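 Human neutrophils isolated with dextran sedimentation, Ficoll-paque and BSA-free hypotonic lysis. 4 × 10⁶ cells incubated with 0.6 nM [³H]LTB₄ ± test compound in 1 mL HBSS at 0 °C for 45 min, no NDGA. Bound ligand separated by glass-fibre filtration. Specific binding is total minus binding not displaced by 0.1 μM unlabeled LTB₄.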

[18] = species: Homo sapiens; assay: Tested for the ability to inhibit Leukotriene B4 (LTB4) induced chemotaxis. Test compound added to upper and lower wells.; assay type: functional, organism-based; procedure, shortened: as §1
[19] = tested on: Mus musculus; assay: Compound measured by topical application using Murine epidermal inflammation assay; assay type: functional; procedure, shortened: as §2
[20] = tested on: Cavia porcellus; assay: In vivo activity for intravenous administration using LTB4-induced guinea pig intradermal chemotaxis assay.
[21] = tested on: Cavia porcellus; assay: In vivo guinea pig (oral) SCOA-induced colitis activity of the compound.
[22] = tested on: Cavia porcellus; assay: In vivo activity for oral administration using LTB4-induced guinea pig intradermal chemotaxis assay.
[23] = species: Homo sapiens; assay: Tested for the ability to inhibit Leukotriene B4 (LTB4) induced chemotaxis. (Test compound added to upper and lower wells); assay type: functional, organism-based; procedure, shortened: as §1
[24] = species: Homo sapiens; assay: Inhibition of fMLP-induced chemotaxis; assay type: functional, organism-based
[25] = species: Homo sapiens; assay: Inhibition of 12-(R)-hydroxyeicosatetraenoic acid (HETE)-induced chemotaxis; assay type: functional, organism-based
[26] = species: Homo sapiens; assay: Inhibition of fMLP-induced degranulation in the PMN degranulation assay; assay type: functional, organism-based

T1 sequence (Q15722 whole entry): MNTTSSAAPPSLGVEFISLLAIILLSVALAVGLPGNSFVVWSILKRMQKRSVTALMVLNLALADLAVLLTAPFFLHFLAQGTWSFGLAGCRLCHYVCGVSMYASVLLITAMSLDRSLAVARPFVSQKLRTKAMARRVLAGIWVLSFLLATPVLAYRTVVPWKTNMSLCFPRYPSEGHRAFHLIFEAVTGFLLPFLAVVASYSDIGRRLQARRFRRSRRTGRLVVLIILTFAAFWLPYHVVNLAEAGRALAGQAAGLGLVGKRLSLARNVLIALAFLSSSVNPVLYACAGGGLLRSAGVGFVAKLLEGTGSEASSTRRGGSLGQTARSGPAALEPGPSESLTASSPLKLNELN

IC50 [1]: 770 nM | IC50 [2]: 1600 nM
SMILES: CCCc1c(OCCCOc2ccc(-c3ccno3)c(OC)c2CCC)ccc2c1OC(C(=O)O)CC2 (stereo not given)

IC50 [3]: 2.6 nM | IC50 [4]: 928 nM | IC50 [6]: 106 nM | IC50 [7]: 57 nM | IC50 [9]: 89 nM | IC50 [11]: 9 nM | IC50 [12]: 520 nM | IC50 [16]: 660 nM
SMILES: CCCc1c(OCCCOc2ccc(-c3cscn3)c(OC)c2CC2CC2)ccc2c1OC(C(=O)O)CC2 (stereo in doubt; 35)
ED50 [5]: 70 ng | ED50 [8]: 12 mg/kg | ED50 [10]: 0.02 mg/kg | ED50 [13]: 3.4 mg/kg | ED50 [14]: 0.74 mg/kg | ED50 [15]: 0.8 mg

IC50 ([7]; Homo sapiens): 920 nM | IC50 [1]: 140 nM | IC50 [2]: 350 nM
SMILES: CCCc1c(OCCCOc2ccc(C(N)=O)c(OC)c2CCC)ccc2c1OC(C(=O)O)CC2 (stereo not given)

IC50 ([7]; Homo sapiens): 90 nM | IC50 [1]: 93 nM | IC50 [2]: 287 nM
SMILES: CCCc1c(OCCCOc2ccc(-c3cscn3)c(OC)c2CCC)ccc2c1OC(C(=O)O)CC2 (stereo not given)

IC50 ([7]; Homo sapiens): 23 nM | IC50 [1]: 25 nM | IC50 [2]: 110 nM
SMILES: C=CCc1c(OCCCOc2ccc3c(c2CCC)OC(C(=O)O)CC3)ccc(-c2cscn2)c1OC (stereo not given)

IC50 [17]: 750 nM | IC50 [18]: 430 nM
SMILES: CCCc1c(OCCCOc2ccc(-c3c[nH]c(SCc4ccccc4)n3)c(OC)c2CCC)ccc2c1OC(C(=O)O)CC2 (stereo not given)

IC50 [7]: 79 nM
SMILES: CCCc1c(OCCCOc2ccc(-c3cscn3)c(OC)c2CC2CC2)ccc2c1OC(C(=O)O)CC2 (stereo in doubt; -/-35)
ED50 [5]: 98 ng | ED50 [19]: 0.98 mg | ED50 [8]: 11.7 mg/kg | ED50 [13]: 5.9 mg/kg

IC50 [17]: 5.2 nM | IC50 ([7]; Homo sapiens): 130 nM | IC50 [18]: 88 nM
SMILES: CCCc1c(OCCCOc2ccc(-c3c[nH]nn3)c(OC)c2CCC)ccc2c1OC(C(=O)O)CC2 (stereo not given)

IC50 [1]: 1150 nM | IC50 [2]: > 10000 nM
SMILES: CCCc1c(OCCCOc2ccc(-c3csc(OC)n3)c(OC)c2CCC)ccc2c1OC(C(=O)O)CC2 (stereo not given)

IC50 ([7]; Homo sapiens): 920 nM | IC50 [23]: 832 nM
SMILES: CCCc1c(OCCCOc2ccc(C(C)=O)c(OC)c2CCC)ccc2c1OC(C(=O)O)CC2 (stereo not given) [SC-41390]
ED50 [20]: 0.5 mg/kg | ED50 [21]: 20 mg/kg | ED50 [5]: 340 ng | ED50 [22]: 1.7 mg/kg | ED50 ([8]; Mus musculus, read-out: ED50): 28 mg/kg

IC50 [1]: 5800 nM | IC50 [2]: > 10000 nM
SMILES: CCCc1c(OCCCOc2ccc(-c3csc(SCc4ccccc4)n3)c(OC)c2CCC)ccc2c1OC(C(=O)O)CC2 (stereo not given)

IC50 [17]: 12.3 nM | IC50 ([7]; Homo sapiens): 7 nM | IC50 [18]: 49 nM
SMILES: CCCc1c(OCCCOc2ccc(-c3cscn3)c(OC)c2CC2CC2)ccc2c1OC(CCC(=O)O)CC2 (stereo not given)

IC50 [17]: 15.5 nM | IC50 ([7]; Homo sapiens): 220 nM | IC50 [18]: 360 nM
SMILES: CCCc1c(OCCCOc2ccc(-c3cscn3)c(OC)c2CC2CC2)cccc1OCC(=O)O

IC50 ([7]; Homo sapiens): 230 nM | IC50 [1]: 100 nM | IC50 [2]: 430 nM
SMILES: CCCc1c(OCCCOc2ccc(-c3cocn3)c(OC)c2CCC)ccc2c1OC(C(=O)O)CC2 (stereo not given)

IC50 [24]: 1410 nM | IC50 [25]: 106 nM | IC50 ([7]; Homo sapiens): 48 nM | IC50 [26]: 5900 nM | IC50 ([9]; Homo sapiens): 67 nM
SMILES: CCCc1c(OCCCOc2ccc(-c3cscn3)c(OC)c2CC2CC2)ccc2c1OC(C(=O)O)CC2 (racemic)
ED50 [5]: 18 ng | ED50 ([8]; Mus musculus, read-out: ED50): 7.1 mg/kg | ED50 [13]: 2.3 mg/kg | ED50 [14]: 0.2 mg/kg

IC50 [1]: 1100 nM | IC50 [2]: > 10000 nM
SMILES: CCCc1c(OCCCOc2ccc(-c3coc(C)n3)c(OC)c2CCC)ccc2c1OC(C(=O)O)CC2 (stereo not given)

IC50 [1]: 320 nM | IC50 [2]: 1500 nM
SMILES: CCCc1c(OCCCOc2ccc(-c3csc(N)n3)c(OC)c2CCC)ccc2c1OC(C(=O)O)CC2 (stereo not given)

IC50 ([7]; Homo sapiens): 70 nM | IC50 [1]: 26 nM | IC50 [2]: 1540 nM
SMILES: CCCc1c(OCCCOc2ccc(-c3cscn3)c(OC)c2CCC)ccc2c1OC(CCC(=O)O)CC2 (stereo not given)

IC50 [1]: 2800 nM | IC50 [2]: 18600 nM
SMILES: CCCc1c(OCCCOc2ccc(-c3csc(SC)n3)c(OC)c2CCC)ccc2c1OC(C(=O)O)CC2 (stereo not given)

IC50 [1]: 520 nM | IC50 [2]: 1200 nM
SMILES: CCCc1c(OCCCOc2ccc(-c3c[nH]cn3)c(OC)c2CCC)ccc2c1OC(C(=O)O)CC2 (stereo not given)

IC50 [1]: 610 nM | IC50 [2]: 1200 nM
SMILES: CCCc1c(OCCCOc2ccc(-c3cc[nH]n3)c(OC)c2CCC)ccc2c1OC(C(=O)O)CC2 (stereo not given)

IC50 ([7]; Homo sapiens): 1200 nM | IC50 [1]: 890 nM | IC50 [2]: 520 nM
SMILES: CCCc1c(OCCCOc2ccc(-c3csc(S)n3)c(OC)c2CCC)ccc2c1OC(C(=O)O)CC2 (stereo not given)
